For test [1], the target named is T1, Gonadotropin-releasing hormone receptor (Homo sapiens, UniProt P30968).
T1 sequence (P30968 whole entry): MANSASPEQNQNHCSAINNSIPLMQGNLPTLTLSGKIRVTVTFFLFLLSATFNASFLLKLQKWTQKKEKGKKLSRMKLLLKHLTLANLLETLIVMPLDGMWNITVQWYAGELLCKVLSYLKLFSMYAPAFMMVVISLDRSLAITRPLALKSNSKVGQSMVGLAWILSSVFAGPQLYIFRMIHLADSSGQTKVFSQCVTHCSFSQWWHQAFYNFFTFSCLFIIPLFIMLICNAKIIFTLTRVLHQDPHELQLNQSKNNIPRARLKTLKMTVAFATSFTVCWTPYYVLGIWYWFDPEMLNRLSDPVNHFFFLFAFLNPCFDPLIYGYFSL
The experiment in a line: Antagonism of human GnHR receptor, determined in a reporter gene assay in HEK293 cells. Type of test: functional, cell-based. In a few lines: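 HEK293 cells stably expressing cloned human GnRH receptor plus luciferase reporter under LH alpha subunit promoter, plated 24 h before assay. Compound in 1% DMSO added 10 min at 37 °C, then GnRH at 3 nM final; 5 h incubation, luciferase luminescence read. Six concentrations in duplicate; blank-subtracted cps as % of GnRH control; mean of two determinations.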
A general note: Reporter assays use an easily measured gene product as a stand-in for the process of interest.

Test [2] addresses T1, Gonadotropin-releasing hormone receptor. The experiment in a line: Competitive antagonism of GnRH-induced response in the reporter gene assay. As to conditions: read-out: pA2 (converted). Type of test: functional. In a few lines:
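Same HEK293 human GnRH receptor luciferase reporter cells. Seven-point GnRH curve (10 µM to 10 pM final) run in duplicate without or with four to five increasing compound concentrations (10 min preincubation, 37 °C), then 5 h and luminescence. GnRH EC50 at each level by four-parameter logistic fit, giving pA2; mean of two determinations in duplicate.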

For test [3], the species on record is Rattus norvegicus. The experiment in a line: Compound was tested for inhibition of Leutenizing hormone release at 72 hours (long duration) in castrated male rat assay. The class given is functional. On the set-up: concentration or dose not given beside the values. In a few lines: (§1)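 Male Sprague-Dawley rats (180-200 g), castrated under ether 10 days earlier, 5 per group. 50 µg/rat given sc in 100 µL 40 mM phosphate buffer with 0.1% BSA and 0.6% DMSO; acyline run as internal standard. Tail blood taken predose and at 24, 48, 72, 96 (sometimes 120) h; plasma LH by RIA. Duration classed by >80% LH inhibition at each time.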

The species named for test [4] is Rattus norvegicus. Briefly: Effective dose for histamine release was determined. The class given is functional. The gist of the method:
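ED50 for histamine release calculated from % release values across concentrations in rat peritoneal mast cell assay (2 min, 37 °C, o-phthalaldehyde fluorometric read-out, corrected for vehicle release).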

For test [5], the species on record is Rattus norvegicus. Briefly: Compound was tested for histamine release at a concentration of 1 ug/mL. Type of test: functional. The gist of the method:
(§2)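 Sprague-Dawley rat peritoneal mast cells, Percoll-purified, in heparinized balanced salt solution with albumin, pH 7.2. Cells exposed to compound or vehicle for 2 min at 37 °C. Supernatant histamine measured spectrofluorometrically after o-phthalaldehyde derivatization; pellets lysed for retained histamine. Reported as % of total histamine released, corrected for spontaneous release in vehicle.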

For test [6], the species on record is Rattus norvegicus. The experiment in a line: Compound was tested for histamine release at a concentration of 10 ug/mL. Type of test: functional. The gist of the method: as §2
The species entered for test [7] is Rattus norvegicus. The experiment in a line: Compound was tested for histamine release at a concentration of 3 ug/mL. Type of test: functional. In a few lines:
as §2

The species named for test [8] is Rattus norvegicus. Briefly: Compound was tested for inhibition of Leutenizing hormone release at 24 hours (very short duration) in castrated male rat assay; NI means no inhibition at 24 hr. Type of test: functional, organism-based. The gist of the method:
as §1

The species named for test [9] is Rattus norvegicus. The experiment in a line: Compound was tested for inhibition of Leutenizing hormone release at 48 hours (intermediate duration) in castrated male rat assay. Type of test: functional. The gist of the method: as §1
The species named for test [10] is Rattus norvegicus. The experiment in a line: Compound was tested for histamine release at a concentration of 100 ug/mL. The class given is functional. The gist of the method: as §2
For test [11], the species on record is Rattus norvegicus. Briefly: Compound was tested for histamine release at a concentration of 30 ug/mL. The class given is functional. In a few lines:
as §2

For test [12], the species on record is Rattus norvegicus. The experiment in a line: Compound was tested for histamine release at a concentration of 300 ug/mL. Type of test: functional. In a few lines:
as §2

Test [13] is filed under the species Rattus norvegicus. Briefly: Compound was tested for inhibition of Leutenizing hormone release at 96 hours (very long duration) in castrated male rat assay. Set-up: concentration or dose not given beside the values. The class given is functional. In a few lines: as §1
The species named for test [14] is Rattus norvegicus. The experiment in a line: Compound was tested for histamine release at a concentration of 150 ug/mL. Type of test: functional. In a few lines:
as §2

In brackets after ≈: the same amount, converted by molar mass. Where a SMILES comes first, the peptide text is derived from it. [ ]: non-standard residue; d: D form. dPhe(4-Cl) = N[C@H](Cc1ccc(Cl)cc1)C(=O)O; d2Nal = N[C@H](Cc1ccc2ccccc2c1)C(=O)O; dCit = NC(=O)NCCC[C@@H](N)C(=O)O; d3Pal = N[C@H](Cc1cccnc1)C(=O)O A value given as a limit tells only on which side of the number the result lay.

The term IC50 denotes the concentration that gives 50% inhibition. As a reminder, the Inhibition is the percentage by which the read-out fell short of the control. In test [1], `CC(=O)N[C@H](Cc1ccc2ccccc2c1)C(=O)N[C@H](Cc1ccc(Cl)cc1)C(=O)N[C@H](Cc1cccnc1)C(=O)N[C@@H](CO)C(=O)N[C@@H](Cc1ccc(O)cc1)C(=O)N[C@H](CCCNC(N)=O)C(=O)N[C@@H](CC(C)C)C(=O)N[C@@H](CCCNC(=N)N)C(=O)N1CCC[C@H]1C(=O)N[C@H](C)C(N)=O` [CETRORELIX] (Ac-[d2Nal][dPhe(4-Cl)][d3Pal]SY[dCit]LRP[dA]-NH2) showed an IC50 of 4.2 nM. In addition, in test [2], the Kb is 1.26 nM. The compound also displayed an Inhibition in the test filed under Rattus norvegicus [3] above 80%. The compound further returned an ED50 in the test listed under Rattus norvegicus [4] of 1.3 µg/mL (≈ 0.908 µM). Further, the HR stood at 34% in the test listed under Rattus norvegicus [5], 64% in the test filed under Rattus norvegicus [6] and 5% in the test listed under Rattus norvegicus [7].

As for `CC(=O)N[C@H](Cc1ccc2ccccc2c1)C(=O)N[C@H](Cc1ccc(Cl)cc1)C(=O)N[C@H](Cc1cccnc1)C(=O)N[C@@H](CO)C(=O)N[C@@H](CCCCNC(=O)[C@H]1CC(=O)NC(=O)N1)C(=O)N[C@H](CCCCNC(=O)[C@@H]1CC(=O)NC(=O)N1)C(=O)N[C@@H](CC(C)C)C(=O)N[C@@H](CCCCNC(C)C)C(=O)N1CCC[C@H]1C(=O)N[C@H](C)C(N)=O`, in the test listed under Rattus norvegicus [8], the NI result is “no inhibition at 24 hr”.

Compound `CC(=O)N[C@H](Cc1ccc2ccccc2c1)C(=O)N[C@H](Cc1ccc(Cl)cc1)C(=O)N[C@H](Cc1cccnc1)C(=O)N[C@@H](CO)C(=O)N[C@@H](Cc1ccc(NC(=O)[C@H]2CC(=O)NC(=O)N2)cc1)C(=O)N[C@H](Cc1ccc(CNC(N)=O)cc1)C(=O)N[C@@H](CC(C)C)C(=O)N[C@@H](CCCCNC(C)C)C(=O)N1CCC[C@H]1C(=O)N[C@H](C)C(N)=O` registered an Inhibition in the test filed under Rattus norvegicus [9] above 80%.

For `CC(=O)Nc1ccc(C[C@H](NC(=O)[C@H](CO)NC(=O)[C@@H](Cc2cccnc2)NC(=O)[C@@H](Cc2ccc(Cl)cc2)NC(=O)[C@@H](Cc2ccc3ccccc3c2)NC(C)=O)C(=O)N[C@H](Cc2ccc(NC(C)=O)cc2)C(=O)N[C@@H](CC(C)C)C(=O)N[C@@H](CCCCNC(C)C)C(=O)N2CCC[C@H]2C(=O)N[C@H](C)C(N)=O)cc1` [ACYLINE], it took 6.8 nM to reach half-maximal inhibition in [1] (IC50). Besides, in [2], the Kb is 2.51 nM. In the test listed under Rattus norvegicus [3], the Inhibition was above 80%. In the test filed under Rattus norvegicus [4], this compound yielded an ED50 of 66 µg/mL (≈ 43 µM). Further, the results for the HR in the test filed under Rattus norvegicus [10], in the test listed under Rattus norvegicus [11] and in the test filed under Rattus norvegicus [12] were 56%, 43% and 87%, respectively.

The compound `CC(=O)N[C@H](Cc1ccc2ccccc2c1)C(=O)N[C@H](Cc1ccc(Cl)cc1)C(=O)N[C@H](Cc1cccnc1)C(=O)N[C@@H](CO)C(=O)N[C@@H](Cc1ccc(NC(=O)[C@@H]2CC(=O)NC(=O)N2)cc1)C(=O)N[C@H](Cc1ccc(CNC(N)=O)cc1)C(=O)N[C@@H](CC(C)C)C(=O)N[C@@H](CCCCNC(C)C)C(=O)N1CCC[C@H]1C(=O)N[C@H](C)C(N)=O` displayed an Inhibition in the test filed under Rattus norvegicus [13] above 80%. Besides, the HR in the test filed under Rattus norvegicus [10] is given as 48%; in the test listed under Rattus norvegicus [11], 21%; in the test listed under Rattus norvegicus [12] it was 64%.

As to `CC(=O)Nc1ccc(C[C@@H](NC(=O)[C@H](CNC(=O)[C@@H]2CC(=O)NC(=O)N2)NC(=O)[C@H](CO)NC(=O)[C@@H](Cc2cccnc2)NC(=O)[C@@H](Cc2ccc(Cl)cc2)NC(=O)[C@@H](Cc2ccc3ccccc3c2)NC(C)=O)C(=O)N[C@@H](CC(C)C)C(=O)N[C@@H](CCCCNC(C)C)C(=O)N2CCC[C@H]2C(=O)N[C@H](C)C(N)=O)cc1`, the NI entry in the test listed under Rattus norvegicus [8] is “no inhibition at 24 hr”. In the test listed under Rattus norvegicus [14], this compound showed an HR of 96%.

(Values after ChEMBL document CHEMBL1134340, “GnRH antagonists: a new generation of long acting analogues incorporating p-ureido-phenylalanines at positions 5 and 6” (J Med Chem, 2001).)
